Casp6 inh = caspase-6 (human) enzyme inhibition. P55212. purified caspase-6, Z-VEID-R110 cleavage fluorescence. inhibition, % at 12.5 µM. 350,000 compounds, 0.53% hits. AID 686996;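 active = mean inhibition across replicates at least about 35%, with every replicate also reaching that limit, limit read from the data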;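 also: 0% = median of neutral control wells and 100% = no fluorescence left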
Target sequence (P55212 24-179 limits assumed): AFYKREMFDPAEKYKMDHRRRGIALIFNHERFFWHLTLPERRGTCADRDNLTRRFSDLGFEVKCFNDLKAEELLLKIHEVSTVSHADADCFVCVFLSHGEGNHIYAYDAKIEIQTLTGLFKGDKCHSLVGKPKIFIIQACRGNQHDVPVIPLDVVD
Target sequence (P55212 194-293 limits assumed): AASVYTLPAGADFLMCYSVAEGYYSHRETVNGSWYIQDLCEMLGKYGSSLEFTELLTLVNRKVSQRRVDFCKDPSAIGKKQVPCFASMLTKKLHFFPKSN
MBD2 DNA inh = inhibitors of human MBD2 binding to methylated oligonucleotide | Q9UBB5 | TR-FRET | inhibition, % at 4.4 µM | 370,000 compounds, 0.31% hits; in the data active = inhibition above about 13%
TDP2 inh = TDP2 (human) inhibition, absorbance primary screen; O95551; recombinant TDP2, T5PNP hydrolysis, p-nitrophenol absorbance 415 nm; 370,000 compounds, 0.34% hits; inhibition, % at 12.8 µM;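 active = inhibition above the mean of all tested compounds plus 3 SD, set per campaign, cut at about 25% in these data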;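 also: 0% = DMSO with enzyme and 100% = buffer with substrate but no TDP2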
Target sequence (O95551 whole entry, looked up): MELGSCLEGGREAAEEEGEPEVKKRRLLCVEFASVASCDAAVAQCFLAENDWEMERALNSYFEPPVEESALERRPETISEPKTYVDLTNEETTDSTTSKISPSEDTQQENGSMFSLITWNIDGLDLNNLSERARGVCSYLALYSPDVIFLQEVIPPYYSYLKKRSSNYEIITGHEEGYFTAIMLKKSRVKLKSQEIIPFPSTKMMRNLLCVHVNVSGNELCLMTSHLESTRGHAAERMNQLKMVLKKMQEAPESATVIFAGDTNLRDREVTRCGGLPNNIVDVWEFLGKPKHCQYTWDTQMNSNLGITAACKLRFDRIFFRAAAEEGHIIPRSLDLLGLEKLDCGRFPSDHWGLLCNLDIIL
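Material: recombinant human TDP2; quantity: TDP2 enzyme at 120 nM final; medium: Tris-HCl pH 7.5 with MgCl2; compound: single concentration, 12.8 µM nominal, with 1% DMSO; incubation: 2 h enzyme incubation at 37 °C; signal: epi absorbance; measure: percent inhibition; benchmarks: high control without enzyme, low control DMSO plus TDP2; repeats: singlicate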
NSD2 HMT inh = inhibitors of human histone methyltransferase NSD2. O96028. NSD2 peptide methylation, AlphaScreen, 120 min. inhibition, % at 12.5 µM. 310,000 compounds, 0.54% hits. AID 743445; in the data active = inhibition above about 50%
UHRF1 MBD2 ctr = UHRF1 methyl-DNA binding inhibition | UHRF1 binding to methylated oligo, TR-FRET | Q96T88 | 370,000 compounds, 0.75% hits | inhibition, % at 4.4 µM; in the data active = inhibition above about 21%;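 also: UHRF1 SRA domain binding a hemimethylated CpG hairpin DNA probe; 0% = median of test compound wells and 100% = reference inhibitor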
LEDGF integ inh = blocks HIV-1 LEDGF/p75-dependent DNA integration; TR-FRET IN-LEDGF/p75 DNA integration, Eu/Cy5; inhibition, % at 3.7 µM; 370,000 compounds, 0.64% hits; AID 743269;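 active = inhibition above the screen-wide mean plus 3 SD, cut at about 13% in these data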;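 also: signal is the Cy5 over europium emission ratio at 671 and 618 nm; 0% = plate median of compound wells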
IN multimer act = counter-screen for LEDGF/p75 integration inhibitors: HIV-1 integrase multimerization activators; shares compounds with LEDGF integ inh; TR-FRET HIV-1 integrase multimerization, biochemical; activation, % at 7.7 µM; 2,000 compounds, 17% hits; AID 1053131; in the data active = activation above about 8.9%
TRFRET interf = counter-screen for LEDGF/p75 integration inhibitors: TR-FRET optical interference | shares compounds with LEDGF integ inh | TR-FRET optical interference counterscreen, HIV-1 IN multimerization | inhibition, % at 7.7 µM | 2,000 tested, under 10 active;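 active = inhibition above the mean over all tested compounds plus 3 SD, which no compound reached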;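 also: 0% = integrase with antibodies and DMSO and 100% = antibodies without integrase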
IN-LEDGF confirm = LEDGF/p75-dependent HIV-1 integration inhibition, confirmation; 2,000 compounds, 36% hits; AID 1053136; TR-FRET LEDGF/p75-dependent HIV-1 integration, biochemical; inhibition, % at 3.7 µM; shares compounds with LEDGF integ inh; in the data active = inhibition above about 14%
Numbers without * were called inactive; / = no result shown. Rows were chosen to be rich in hits. Some 1.8% of all compounds tested hit in one or more screens of this group.

SMILES	Casp6 inh	MBD2 DNA inh	TDP2 inh	NSD2 HMT inh	UHRF1 MBD2 ctr	LEDGF integ inh	IN multimer act	TRFRET interf	IN-LEDGF confirm
CCCC(=O)N1CCCC1(C)C(=O)Nc1cc(C)ccc1C (stereo not drawn)	2	0	3	-2	3	85*	0	1	-14
CCOc1ccc(/C=c2\sc3nc(-c4ccco4)nn3c2=O)cc1OCC	/	9	-4	6	39*	16*	1	-4	6
CCc1ccc(OC(=O)/C=C/c2ccco2)cc1	20	-2	-2	9	13	15*	1	-7	2
CN(C)CC#Cc1ccc([C@H]2[C@H](CO)N3CCCCN(C(=O)C4CCCC4)C[C@@H]23)cc1	1	/	/	/	/	/	/	/	/
C[C@@H]1CN([C@@H](C)CO)C(=O)c2cc(NC(=O)CCCN(C)C)ccc2O[C@@H](C)CCCCO[C@H]1CN(C)Cc1ccc(C(F)(F)F)cc1	-3	/	/	/	/	/	/	/	/
O=C(O)c1cc(Cl)ccc1-c1ccc(/C=C/c2cc(C(F)(F)F)[nH]c(=O)n2)o1	45*	1	0	47	3	17*	-1	6	11
CC(C)C[C@H]1CN([C@@H](Cc2ccccc2)CN2CCC[C@H]2CN2C(=O)C(=O)NC[C@@H]2Cc2ccccc2)C(=O)C(=O)N1CC1CCCCCC1	4	0	-8	/	3	21*	1	-4	1
O=C(CNC(=O)c1ccco1)N/N=C/c1c[nH]c2ccccc12	-2	-1	9	2	0	-1	/	/	/
COc1ccc(NC(=O)Nc2ccc3c(c2)C(=O)N([C@H](C)CO)C[C@H](C)[C@@H](CN(C)Cc2ccccc2)O3)cc1	0	/	/	/	/	/	/	/	/
O=C(O)c1cc2ccccc2c2c1C(=O)c1ccccc1-2	1	-9	-2	-2	-13	0	/	/	/
COCC(=O)N(C)C[C@@H]1Oc2cc(C#CC(C)(C)O)ccc2S(=O)(=O)N([C@H](C)CO)C[C@@H]1C	-2	/	/	/	/	/	/	/	/
CN(C)CCCNC(=O)C[C@H]1C=C[C@@H](NS(=O)(=O)c2ccccc2)[C@H](CO)O1	4	/	/	/	/	/	/	/	/
COc1ccc(C(=O)CSc2nnc(-c3ccco3)c(-c3ccco3)n2)cc1	0	3	11	2	3	15*	13*	-47	41*
O=C(/C=C/c1ccc(Cl)c(Cl)c1)NC1=NCCS1	-4	9	-6	12	5	28*	1	-3	6
Cn1c(=O)c2c(nc(SCc3ccc(C(=O)O)cc3)n2C)n(C)c1=O	12	-4	-6	-1	0	14*	-3	13	8
C[C@H](CO)N1C[C@H](C)[C@@H](CN(C)C(=O)Nc2ccc3c(c2)OCO3)Oc2ccc(NC(=O)Nc3cccc4ccccc34)cc2CC1=O	0	/	/	/	/	/	/	/	/
CC1(C)Cc2cccc(OCC(=O)N3CCN(c4ccccc4)CC3)c2O1	/	-2	0	-4	-3	2	/	/	/
CN(CC(=O)Nc1cc([N+](=O)[O-])ccc1Cl)Cc1ccc(Br)cc1	/	-12	-2	4	-12	14*	1	-3	-6
C[C@@H]1CN([C@H](C)CO)C(=O)c2cccc(NS(=O)(=O)c3cn(C)cn3)c2O[C@H]1CN(C)S(=O)(=O)c1cccs1	1	/	/	/	/	/	/	/	/
O=C(NC1CCCCC1)N[C@H]1CC[C@H](CCNS(=O)(=O)c2ccc(Cl)cc2)O[C@H]1CO	-7	/	/	/	/	/	/	/	/
C[C@H](CO)N1C[C@H](C)[C@H](CN(C)C(=O)Nc2ccc(F)cc2)Oc2ccc(NC(=O)Cc3ccccc3)cc2C1=O	0	/	/	/	/	/	/	/	/
C[C@@H]1CN([C@H](C)CO)C(=O)c2cc(-c3ccccc3F)cnc2O[C@@H]1CN(C)Cc1cccc(C(=O)O)c1	1	/	/	/	/	/	/	/	/
Cc1ccc(S(=O)(=O)c2cc(Nc3ccccc3)ccc2O)cc1	15	-1	2	/	-3	-3	/	/	/
COc1ccccc1Cc1c(-c2ccco2)nc2cc(C)c(Br)c(C)n12	6	10	-4	/	25*	14*	6	-22	21*
COc1ccccc1CN(C)C[C@@H]1OCc2cnnn2CCCC(=O)N([C@H](C)CO)C[C@@H]1C	1	/	/	/	/	/	/	/	/
SMILES	Casp6 inh	MBD2 DNA inh	TDP2 inh	NSD2 HMT inh	UHRF1 MBD2 ctr	LEDGF integ inh	IN multimer act	TRFRET interf	IN-LEDGF confirm
CCCn1c(NC(=O)c2ccc(C)cc2)nc2ccccc21	/	5	2	-1	1	19*	-2	10	22*
COC(=O)c1cc(NS(=O)(=O)c2ccc(N3CCOCC3)c(N)c2)cc(C(=O)OC)c1	0	3	0	3	2	14*	0	-2	-6
COCCN=c1scc(-c2ccco2)n1/N=C/c1ccc(O)c(O)c1O	13	2	2	87*	6	45*	16*	-57	53*
Nc1cc2cccnc2cc1Cl	62*	-3	9	36	7	18*	5	-16	27*
COCCOc1ccc(C(F)(F)F)cc1NC(=O)c1ccc(C)cc1	/	-7	-8	0	-4	5	/	/	/
Cc1cc2c(c(=O)o1)C(c1ccc([N+](=O)[O-])o1)C(C#N)=C(N)O2 (stereo not drawn)	19	-4	6	7	11	15*	4	-21	9
CC(C)CC(C(=O)Nc1oc(-c2ccco2)c(-c2ccco2)c1C#N)N1C(=O)c2ccccc2C1=O (stereo not drawn)	/	4	1	-4	-1	17*	2	-9	9
Cc1cc2ccccn2c1C(=O)c1ccncc1	/	0	1	7	-2	-3	/	/	/
C[C@@H]1CCCCO[C@H](CN(C)CC2CCCCC2)[C@H](C)CN([C@H](C)CO)C(=O)c2cc(NS(C)(=O)=O)ccc2O1	1	/	/	/	/	/	/	/	/
COc1cc(/C=C2\SC(c3ccc(C)cc3)=NC2=O)cc(OC)c1O	1	-4	7	6	-5	-3	/	/	/
CCN(CCn1cccn1)Cc1c(C(=O)N2CCCCCCC2)nc2ccc(Cl)cn12	0	1	-4	24	8	27*	1	-6	-5
CN1CCN(C(=O)C[C@H]2C[C@@H]3c4cc(NC(=O)CC5CC5)ccc4O[C@@H]3[C@H](CO)O2)CC1	-3	/	/	/	/	/	/	/	/
CCC(=O)Oc1ccc2c(c1)O/C(=C\c1ccco1)C2=O	59*	5	-6	1	20	25*	7	-36	10
CCN(CC(=O)NCCCn1ccnc1)S(=O)(=O)c1ccc(C)cc1	-8	3	5	-5	0	3	/	/	/
O=Cc1ccc(-c2c(-c3ccccc3)oc3c2C(OCCCCO)CCC3)o1 (stereo not drawn)	10	-1	-2	/	2	30*	0	0	6
N#Cc1nc(-c2cccs2)oc1NCc1ccccc1	/	4	0	0	-2	14*	5	-17	17*
O=Cc1cc([B-](F)(F)F)cs1	16	-3	1	/	-1	0	/	/	/

Compound activity from PubChem.
